Consider 1 compound from ChEMBL document CHEMBL4699498 (J Med Chem, 2020).

The IC50 is the concentration at which inhibition is half-maximal. A word on the DC50: it is the concentration at which degradation of the target reaches its halfway point.

Data set [1] concerns the target T1, Protein cereblon/Poly [ADP-ribose] polymerase 1 (Homo sapiens, UniProt P09874+Q96SW2). Put plainly: Protac activity at CRBN/PARP1 in human LNCaP cells assessed as induction of PARP1 degradation at 30 nM incubated for 1 to 24 hrs by Western blot analysis. The data set is classed as cell-based. Particulars: time hrs 1-24.
Target sequence in this assay (P09874 2-1014 limits assumed): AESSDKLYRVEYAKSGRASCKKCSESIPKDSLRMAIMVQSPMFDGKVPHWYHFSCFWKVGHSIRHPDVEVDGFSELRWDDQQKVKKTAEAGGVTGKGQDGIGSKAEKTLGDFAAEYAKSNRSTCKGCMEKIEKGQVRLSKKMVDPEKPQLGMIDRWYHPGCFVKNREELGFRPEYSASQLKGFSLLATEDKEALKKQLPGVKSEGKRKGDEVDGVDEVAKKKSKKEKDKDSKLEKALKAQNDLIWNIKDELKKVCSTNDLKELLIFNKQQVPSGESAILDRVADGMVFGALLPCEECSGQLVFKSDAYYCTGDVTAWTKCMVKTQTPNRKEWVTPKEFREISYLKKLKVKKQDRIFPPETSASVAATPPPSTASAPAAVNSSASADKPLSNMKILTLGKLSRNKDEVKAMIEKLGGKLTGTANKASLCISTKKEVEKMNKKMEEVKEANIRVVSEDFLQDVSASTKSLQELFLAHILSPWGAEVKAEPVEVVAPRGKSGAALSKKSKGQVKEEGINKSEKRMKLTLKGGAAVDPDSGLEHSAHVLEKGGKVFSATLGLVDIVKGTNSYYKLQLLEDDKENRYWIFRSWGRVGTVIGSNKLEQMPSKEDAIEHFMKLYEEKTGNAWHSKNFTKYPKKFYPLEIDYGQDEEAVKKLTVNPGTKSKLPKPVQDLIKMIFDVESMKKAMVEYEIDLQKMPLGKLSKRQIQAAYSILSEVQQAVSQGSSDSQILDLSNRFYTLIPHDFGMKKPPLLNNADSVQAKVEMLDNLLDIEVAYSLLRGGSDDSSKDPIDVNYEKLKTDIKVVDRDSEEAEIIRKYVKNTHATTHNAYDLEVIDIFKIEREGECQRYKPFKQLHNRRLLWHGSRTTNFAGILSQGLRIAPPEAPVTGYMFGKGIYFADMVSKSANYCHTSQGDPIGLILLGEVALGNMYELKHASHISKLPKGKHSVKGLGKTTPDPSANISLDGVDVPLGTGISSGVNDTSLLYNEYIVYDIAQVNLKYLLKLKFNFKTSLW
Target sequence in this assay (Q96SW2 whole entry partner): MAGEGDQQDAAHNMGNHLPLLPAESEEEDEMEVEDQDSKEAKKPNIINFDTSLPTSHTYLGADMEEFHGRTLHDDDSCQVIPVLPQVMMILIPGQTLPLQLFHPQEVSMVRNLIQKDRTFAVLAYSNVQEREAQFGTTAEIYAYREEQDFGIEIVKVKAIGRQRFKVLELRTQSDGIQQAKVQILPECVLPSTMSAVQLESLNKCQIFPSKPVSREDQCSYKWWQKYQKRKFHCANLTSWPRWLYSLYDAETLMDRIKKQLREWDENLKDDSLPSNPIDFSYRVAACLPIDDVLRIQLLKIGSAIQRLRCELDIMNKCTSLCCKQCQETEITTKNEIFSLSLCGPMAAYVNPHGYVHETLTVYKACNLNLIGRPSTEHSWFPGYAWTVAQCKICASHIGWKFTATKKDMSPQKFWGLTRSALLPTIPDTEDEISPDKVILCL
Data set [2] addresses T1, Protein cereblon/Poly [ADP-ribose] polymerase 1. In words: Protac activity at CRBN/PARP1 in human MDA-MB-436 cells assessed as PARP1 protein degradation at 1 to 10 nM incubated for 24 hrs by western blot analysis. Particulars: dose nM 1-10, time 24.0 hrs. The data set is classed as cell-based. (In general: In western blotting, separated proteins are transferred to a membrane and probed.)
Target sequence in this assay (P09874 2-1014 limits assumed): as the sequence (P09874 2-1014 limits assumed) above
Target sequence in this assay (Q96SW2 whole entry partner): as the sequence (Q96SW2 whole entry partner) above

Data set [3] concerns the target Poly [ADP-ribose] polymerase 1 (Homo sapiens, UniProt P09874). In words: Inhibition of recombinant human C-terminal His-tagged PARP1 expressed in Sf9 insect cells preincubated for 20 mins in presence of activated DNA followed by […] addition and further incubated for 2 hrs by chemiluminescence assay.
The test system of data set [4] is LNCaP. In words: Antiproliferation activity against human LNCAP assessed as cell growth inhibition incubated for 7 days by CCK-8 assay. The data set is classed as functional, cell-based. Particulars: time 7.0 day. In short, it runs like this:
(§1)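 Cells were sub-cultured at least twice and seeded for 24 h before dosing. Compounds came from 10 mM DMSO stocks, given as 10 points of 3-fold serial dilution starting at 10-20 μM. Incubation was about 7 days (Capan-1 13 days) at 37 °C, 5% CO2. Read-out was CCK-8 absorbance at 450 nm, as % growth versus DMSO wells (duplicate wells). IC50 was fitted by nonlinear regression; three independent experiments.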
(Formazan colour is commonly taken as a measure of viable cells.)

The test system of data set [5] is CAPAN-1. In words: Antitumor activity against Capan1 cells xenografted in Balb/c mouse assessed as tumor growth inhibition at 25 mg/kg, ip administered 5 times a week for 3 weeks. The data set is classed as functional, organism-based. Put shortly: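 Male BALB/c nude mice (5-6 weeks old) carried subcutaneous Capan-1 xenografts (5×10^6 cells, right armpit). At ~150 mm³ they were randomized (6 per group). Dosing was 100 mg/kg by oral gavage daily for 21 days, or 25 mg/kg intraperitoneally 5 times a week for 3 weeks. Vehicle was 5% DMSO/20% PEG400/10% Cremophor EL/65% saline. Tumor volume was (length/2)×width², measured 2-3 times weekly.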

Data set [6] addresses T1, Protein cereblon/Poly [ADP-ribose] polymerase 1. Put plainly: Protac activity at CRBN/PARP1 in human SW-620 cells assessed as induction of PARP1 degradation at 30 nM incubated for 24 hrs in presence of proteasome inhibitor MG132 by Western blot analysis. Format: cell-based.
Target sequence in this assay (P09874 2-1014 limits assumed): as the sequence (P09874 2-1014 limits assumed) above
Target sequence in this assay (Q96SW2 whole entry partner): as the sequence (Q96SW2 whole entry partner) above
Data set [7] has the same target. In words: Protac activity at CRBN/PARP1 in human SW-620 cells assessed as induction of PARP1 degradation at 30 nM incubated for 24 hrs in presence of proteasome inhibitor carfilzomib by Western blot analysis. The data set is classed as cell-based.
Target sequence in this assay (P09874 2-1014 limits assumed): as the sequence (P09874 2-1014 limits assumed) above
Target sequence in this assay (Q96SW2 whole entry partner): as the sequence (Q96SW2 whole entry partner) above
Data set [8] in a line: Acute toxicity in Balb/c mouse xenografted with Capan1 cells assessed as lethality at 25 to 50 mg/kg, ip qd administered for 5 days in presence of cisplatin. Format: organism-based. Particulars: in vivo, 120 h, dose 25-50 mg/kg, time 5 day. Put shortly: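 Male BALB/c nude mice (5–6 weeks) carried s.c. Capan-1 xenografts (5×10^6 cells, right armpit) and were randomised at about 150 mm³, 6 per group. The agent was given once daily on days 0–4, by oral gavage or i.p., in DMSO/PEG400/Cremophor EL/saline vehicle. Cisplatin 6 mg/kg in saline was given i.p. on day 2, 45 min after the agent. Body weight was recorded 2–3 times weekly.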

Data set [9] concerns the target T1, Protein cereblon/Poly [ADP-ribose] polymerase 1. Put plainly: Protac activity at CRBN/PARP1 in human CAPAN-1 cells assessed as induction of PARP1 degradation at 100 nM incubated for 24 hrs by Western blot analysis relative to control. Format: cell-based. In short, it runs like this: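 Capan-1 cells were treated 24 h (1-1000 nM, or a wider dose range for DC50). Lysis was in RIPA buffer with protease inhibitors, and 20-30 μg protein was blotted. PARP1 was normalized to β-tubulin and to DMSO control, quantified by densitometry. DC50 came from two independent experiments.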
Target sequence in this assay (P09874 2-1014 limits assumed): as the sequence (P09874 2-1014 limits assumed) above
Target sequence in this assay (Q96SW2 whole entry partner): as the sequence (Q96SW2 whole entry partner) above

Data set [10] has as its system SW-620. Put plainly: Antiproliferation activity against human SW620 assessed as cell growth inhibition incubated for 7 days by CCK-8 assay. The data set is classed as functional, cell-based. To be noted: time 7.0 day. Put shortly: as §1
Data set [11] has as its target T1, Protein cereblon/Poly [ADP-ribose] polymerase 1. In words: Protac activity at CRBN/PARP1 in human HCC1937 cells assessed as induction of PARP1 degradation at 30 nM incubated for 1 to 24 hrs by Western blot analysis. The data set is classed as cell-based. Particulars: time hrs 1-24.
Target sequence in this assay (P09874 2-1014 limits assumed): as the sequence (P09874 2-1014 limits assumed) above
Target sequence in this assay (Q96SW2 whole entry partner): as the sequence (Q96SW2 whole entry partner) above
Data set [12] has the same target. Put plainly: Protac activity at CRBN/PARP1 in human PC-3 cells assessed as induction of PARP1 degradation measured after 24 hrs by Western blot analysis. Format: cell-based. In short, it runs like this:
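Concentration-response over a wide range, 24 h exposure; PARP1 quantified by western blot and normalized to β-tubulin density; DC50 derived from two biologically independent experiments.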
Target sequence in this assay (P09874 whole entry): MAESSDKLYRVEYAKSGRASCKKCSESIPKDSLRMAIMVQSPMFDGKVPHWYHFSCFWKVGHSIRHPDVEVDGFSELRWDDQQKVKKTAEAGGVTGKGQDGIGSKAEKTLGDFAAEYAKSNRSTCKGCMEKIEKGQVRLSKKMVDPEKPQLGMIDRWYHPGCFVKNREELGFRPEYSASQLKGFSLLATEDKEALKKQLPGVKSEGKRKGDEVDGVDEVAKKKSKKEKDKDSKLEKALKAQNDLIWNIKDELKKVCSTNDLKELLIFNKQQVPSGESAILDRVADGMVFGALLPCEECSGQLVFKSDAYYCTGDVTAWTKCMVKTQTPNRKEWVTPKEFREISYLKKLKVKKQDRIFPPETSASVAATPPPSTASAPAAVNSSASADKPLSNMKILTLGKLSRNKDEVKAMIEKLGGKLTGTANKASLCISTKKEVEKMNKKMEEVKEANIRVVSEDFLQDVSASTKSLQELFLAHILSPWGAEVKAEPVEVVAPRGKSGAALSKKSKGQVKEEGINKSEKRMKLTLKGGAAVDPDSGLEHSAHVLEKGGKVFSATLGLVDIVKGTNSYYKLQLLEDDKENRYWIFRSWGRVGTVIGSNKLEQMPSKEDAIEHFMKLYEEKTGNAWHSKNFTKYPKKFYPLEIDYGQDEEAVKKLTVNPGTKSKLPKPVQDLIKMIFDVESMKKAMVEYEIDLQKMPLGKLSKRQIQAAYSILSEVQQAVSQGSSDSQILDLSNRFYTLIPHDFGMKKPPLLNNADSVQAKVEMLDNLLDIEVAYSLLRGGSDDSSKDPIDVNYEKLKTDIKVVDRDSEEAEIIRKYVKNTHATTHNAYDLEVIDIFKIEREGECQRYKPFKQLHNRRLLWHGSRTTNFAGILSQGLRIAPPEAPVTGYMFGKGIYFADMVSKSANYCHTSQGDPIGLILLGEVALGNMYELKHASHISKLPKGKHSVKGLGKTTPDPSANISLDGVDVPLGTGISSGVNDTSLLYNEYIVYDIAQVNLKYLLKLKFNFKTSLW
Target sequence in this assay (Q96SW2 whole entry): as the sequence (Q96SW2 whole entry partner) above

Data set [13] deals with SW-620. In words: Potentiation of MMS induced cytotoxicity against human SW-620 cells preincubated for 1 hr followed by addition of MMS measured after 5 days by CCK-8 assay. The data set is classed as functional, cell-based. Particulars: dose nM 3-300, time 1.0 hrs. Put shortly:
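SW620 cells (1000/well) were attached for 24 h, then preincubated 1 h with DMSO or a single compound concentration (3, 10, 100 or 300 nM). MMS was then added at 0-15 μg/mL (final concentration not stated). Incubation ran 5 days, followed by CCK-8 read at 450 nm. Growth was expressed as % of DMSO-only wells, mean of three wells.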

Data set [14] addresses T1, Protein cereblon/Poly [ADP-ribose] polymerase 1. Put plainly: Protac activity at CRBN/PARP1 in human HCC1937 cells assessed as induction of PARP1 degradation measured after 24 hrs by Western blot analysis. The data set is classed as cell-based. Put shortly:
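The cell line was treated 24 h across a concentration range. PARP1 was measured by western blot against β-tubulin. DC50 is the average of two biologically independent experiments.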
Target sequence in this assay (P09874 whole entry): as the sequence (P09874 whole entry) above
Target sequence in this assay (Q96SW2 whole entry): as the sequence (Q96SW2 whole entry partner) above

For data set [15], the system named is CAPAN-1. Put plainly: Antiproliferative activity against human CAPAN-1 cells assessed as cell growth inhibition incubated for 13 days by CCK-8 assay. Format: functional, cell-based. To be noted: CAPAN-1, 312 h. In short, it runs like this:
as §1

Data set [16] concerns SW-620. Put plainly: Potentiation of TMZ induced antitumor activity against SW-620 cells xenografted in Balb/c mouse assessed as tumor growth suppression administered intraperitoneally once daily for 5 days. Format: functional. Particulars: dose mg/kg 5-10, time 5.0 day. In short, it runs like this: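 Male BALB/c nude mice carried SW620 xenografts (6×10^6 cells s.c.), randomized at ~150 mm³ (6 per group). TMZ 50 mg/kg was given orally once daily on days 0-4, 45 min after the partner drug. Partners were 5 or 10 mg/kg intraperitoneally or 10 mg/kg by oral gavage, daily for 5 days. Vehicle was 5% DMSO/20% PEG400/10% Cremophor EL/65% saline. Tumor volume and body weight were recorded 2-3 times weekly.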

The target in data set [17] is T1, Protein cereblon/Poly [ADP-ribose] polymerase 1. In words: Protac activity at CRBN/PARP1 in human MDA-MB-468 cells assessed as induction of PARP1 degradation at 30 nM incubated for 1 to 24 hrs by Western blot analysis. To be noted: time hrs 1-24. Format: cell-based.
Data set [18] concerns HCC1937. Put plainly: Antiproliferation activity against human HCC1937 assessed as cell growth inhibition incubated for 7 days by CCK-8 assay. Format: functional, cell-based. Particulars: time 7.0 day. In short, it runs like this:
as §1

In data set [19] the test system is MDA-MB-436. In words: Antiproliferative activity against human MDA-MB-436 cells assessed as cell growth inhibition incubated for 7 days by CCK-8 assay. Format: functional, cell-based. Particulars: MDA-MB-436, 168 h. Put shortly: as §1

Activity calls are given as the source filed them. No cut-off for these calls is given here.

Poly [ADP-ribose] polymerase 1, sequence (P09874 whole entry): as the sequence (P09874 whole entry) above

As to `O=C(CCCCCCCCCCC(=O)N1CCN(C(=O)c2cc(Cc3n[nH]c(=O)c4ccccc34)ccc2F)CC1)NCCNc1cccc2c1C(=O)N(C1CCC(=O)NC1=O)C2=O` (centres undefined), the outcome in data set [1], in data set [2], in [4], in data set [5], in data set [10] and in data set [11] was Active. Moreover, the outcome in data set [17] and in [18] was Active. Further, the IC50 in data set [3] worked out at 2.3 nM; in data set [15] it was 56 nM; in [19], 19 nM. Moreover, the result in data set [6] and in data set [7] was inactive. Also, the Activity result was “Non-Toxic” in data set [8], 100% in data set [9], “Dose-dependent effect” in data set [13] and “Dose-dependent effect” in data set [16]. Besides, the results for the DC50 in data set [12] and in data set [14] were 0.578 nM and 0.384 nM, respectively.
